# In ChEMBL document CHEMBL1641369, “The synthesis and biological evaluation of 2-(3-methyl or 3-phenylisoxazol-5-yl)-3-aryl-8-thiabicyclo[3.2.1]octanes” (Bioorg Med Chem Lett, 2011):
# Columns and labels:
# [1] = target: Sodium-dependent serotonin transporter (Homo sapiens, UniProt P31645); assay: Displacement of [3H]citalopram from human SERT expressed in HEK293 cell membrane; assay type: cell membranes
# Procedure, shortened: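 Human SERT was labelled with [3H]citalopram at a fixed concentration and competed against a range of test-drug concentrations. Nonspecific binding was measured with fluoxetine at 10 μM. IC50 reported as mean ± SEM of at least three independent experiments, each run in triplicate. Some entries are screening data from replicate triplicate experiments.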
# [2] = target: Sodium-dependent dopamine transporter (Homo sapiens, UniProt Q01959); assay: Displacement of [3H]WIN35428 from human DAT transfected cell membrane
# Sodium-dependent dopamine transporter, sequence (Q01959 whole entry): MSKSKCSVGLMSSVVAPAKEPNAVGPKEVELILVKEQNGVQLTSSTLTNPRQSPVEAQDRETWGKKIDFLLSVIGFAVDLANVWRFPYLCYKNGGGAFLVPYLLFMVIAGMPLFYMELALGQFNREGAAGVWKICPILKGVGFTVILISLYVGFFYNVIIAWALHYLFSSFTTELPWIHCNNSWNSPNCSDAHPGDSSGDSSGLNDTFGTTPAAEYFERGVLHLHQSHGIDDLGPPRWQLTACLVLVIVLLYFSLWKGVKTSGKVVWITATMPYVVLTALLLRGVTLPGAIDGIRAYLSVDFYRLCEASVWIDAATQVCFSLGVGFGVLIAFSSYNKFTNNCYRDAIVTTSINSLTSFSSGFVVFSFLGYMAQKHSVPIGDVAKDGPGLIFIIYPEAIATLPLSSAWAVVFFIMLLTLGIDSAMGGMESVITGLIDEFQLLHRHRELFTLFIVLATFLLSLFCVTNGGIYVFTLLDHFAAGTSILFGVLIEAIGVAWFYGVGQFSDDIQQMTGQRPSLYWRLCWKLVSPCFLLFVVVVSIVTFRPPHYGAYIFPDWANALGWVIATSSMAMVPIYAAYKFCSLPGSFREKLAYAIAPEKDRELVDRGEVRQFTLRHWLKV
# Sodium-dependent serotonin transporter, sequence (P31645 whole entry): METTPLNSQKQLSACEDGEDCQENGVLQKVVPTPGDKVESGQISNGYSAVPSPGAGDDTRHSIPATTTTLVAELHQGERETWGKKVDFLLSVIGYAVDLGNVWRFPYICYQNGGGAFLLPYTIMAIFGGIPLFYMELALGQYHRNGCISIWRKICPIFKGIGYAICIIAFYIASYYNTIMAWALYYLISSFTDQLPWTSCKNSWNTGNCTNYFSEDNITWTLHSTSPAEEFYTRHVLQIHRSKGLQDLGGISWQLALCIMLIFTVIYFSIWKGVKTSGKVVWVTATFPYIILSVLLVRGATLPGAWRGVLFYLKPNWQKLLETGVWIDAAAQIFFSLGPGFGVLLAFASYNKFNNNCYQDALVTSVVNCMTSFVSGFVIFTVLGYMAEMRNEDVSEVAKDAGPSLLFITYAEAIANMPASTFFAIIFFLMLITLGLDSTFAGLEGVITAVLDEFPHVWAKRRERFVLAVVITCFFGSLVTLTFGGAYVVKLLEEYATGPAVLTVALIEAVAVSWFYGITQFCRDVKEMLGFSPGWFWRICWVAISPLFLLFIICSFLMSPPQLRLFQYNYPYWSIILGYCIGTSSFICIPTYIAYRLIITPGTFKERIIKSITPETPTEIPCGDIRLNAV
smiles,measurement,setting,value
Cc1cc([C@@H]2C3CCC(C[C@H]2c2ccccc2)S3)on1 (stereo partly specified),IC50,[1],> 10000 nM
same,IC50,[2],65 nM
Cc1cc(C2=C(c3ccccc3)CC3CCC2S3)on1 (stereo unspecified),IC50,[1],> 10000 nM
same,IC50,[2],> 2000 nM
Clc1ccc([C@@H]2CC3CCC(S3)C2c2cc(-c3ccccc3)no2)cc1Cl (stereo partly specified),IC50,[1],> 10000 nM
same,IC50,[2],497 nM
c1ccc(-c2cc(C3C4CCC(C[C@H]3c3ccccc3)S4)on2)cc1 (stereo partly specified),IC50,[1],> 10000 nM
same,IC50,[2],> 1000 nM
Clc1ccc(C2=C(c3cc(-c4ccccc4)no3)C3CCC(C2)S3)cc1 (stereo unspecified),IC50,[1],> 10000 nM
same,IC50,[2],66.5 nM
Cc1cc(C2=C(c3ccc(Cl)cc3)CC3CCC2S3)on1 (stereo unspecified),IC50,[1],> 10000 nM
same,IC50,[2],155 nM
Cc1cc([C@@H]2C3CCC(C[C@@H]2c2ccc(Cl)c(Cl)c2)S3)on1 (stereo partly specified),IC50,[1],766 nM
same,IC50,[2],43.5 nM
Cc1cc([C@@H]2C3CCC(C[C@H]2c2ccc(Cl)cc2)S3)on1 (stereo partly specified),IC50,[1],> 7000 nM
same,IC50,[2],32.7 nM
c1ccc(-c2cc(C3C4CCC(C[C@@H]3c3ccccc3)S4)on2)cc1 (stereo partly specified),IC50,[1],> 10000 nM
same,IC50,[2],157 nM
Cc1cc(C2=C(c3ccc(Cl)c(Cl)c3)CC3CCC2S3)on1 (stereo unspecified),IC50,[1],> 10000 nM
same,IC50,[2],69.2 nM
Brc1ccc([C@@H]2CC3CCC(S3)C2c2cc(-c3ccccc3)no2)cc1 (stereo partly specified),IC50,[1],> 10000 nM
same,IC50,[2],238 nM
Fc1ccc([C@H]2CC3CCC(S3)C2c2cc(-c3ccccc3)no2)cc1 (stereo partly specified),IC50,[1],> 10000 nM
same,IC50,[2],49 nM
Cc1cc([C@@H]2C3CCC(C[C@@H]2c2ccc(F)cc2)S3)on1 (stereo partly specified),IC50,[1],> 1000 nM
same,IC50,[2],7 nM
Clc1ccc(C2=C(c3cc(-c4ccccc4)no3)C3CCC(C2)S3)cc1Cl (stereo unspecified),IC50,[1],> 10000 nM
same,IC50,[2],332 nM
Clc1ccc([C@@H]2CC3CCC(S3)C2c2cc(-c3ccccc3)no2)cc1 (stereo partly specified),IC50,[1],> 10000 nM
same,IC50,[2],130 nM
Cc1cc([C@@H]2C3CCC(C[C@H]2c2ccc(Br)cc2)S3)on1 (stereo partly specified),IC50,[1],> 4000 nM
same,IC50,[2],46.6 nM
Cc1cc(C2=C(c3ccc(Br)cc3)CC3CCC2S3)on1 (stereo unspecified),IC50,[1],> 10000 nM
same,IC50,[2],139 nM
Fc1ccc([C@@H]2CC3CCC(S3)C2c2cc(-c3ccccc3)no2)cc1 (stereo partly specified),IC50,[1],> 10000 nM
same,IC50,[2],456 nM
Cc1cc([C@@H]2C3CCC(C[C@H]2c2ccc(F)cc2)S3)on1 (stereo partly specified),IC50,[1],> 10000 nM
same,IC50,[2],22 nM
Cc1cc([C@@H]2C3CCC(C[C@@H]2c2ccc(Cl)cc2)S3)on1 (stereo partly specified),IC50,[1],> 1000 nM
same,IC50,[2],7.2 nM
c1ccc(C2=C(c3cc(-c4ccccc4)no3)C3CCC(C2)S3)cc1 (stereo unspecified),IC50,[1],> 10000 nM
same,IC50,[2],> 5000 nM
Brc1ccc(C2=C(c3cc(-c4ccccc4)no3)C3CCC(C2)S3)cc1 (stereo unspecified),IC50,[1],> 10000 nM
same,IC50,[2],126 nM
Cc1cc([C@@H]2C3CCC(C[C@@H]2c2ccccc2)S3)on1 (stereo partly specified),IC50,[1],> 10000 nM
same,IC50,[2],12 nM
Cc1cc([C@@H]2C3CCC(C[C@@H]2c2ccc(Br)cc2)S3)on1 (stereo partly specified),IC50,[1],755 nM
same,IC50,[2],14 nM
Cc1cc([C@@H]2C3CCC(C[C@H]2c2ccc(Cl)c(Cl)c2)S3)on1 (stereo partly specified),IC50,[1],> 2000 nM
same,IC50,[2],101 nM
Cc1cc(C2=C(c3ccc(F)cc3)CC3CCC2S3)on1 (stereo unspecified),IC50,[1],> 10000 nM
same,IC50,[2],> 1000 nM
Fc1ccc(C2=C(c3cc(-c4ccccc4)no3)C3CCC(C2)S3)cc1 (stereo unspecified),IC50,[1],> 10000 nM
same,IC50,[2],> 2000 nM
Clc1ccc([C@H]2CC3CCC(S3)C2c2cc(-c3ccccc3)no2)cc1Cl (stereo partly specified),IC50,[1],> 10000 nM
same,IC50,[2],269 nM
